OX1R antag-1: antagonists of human orexin 1 receptor (OX1R). Orexin/Hypocretin receptor type 1 (Homo sapiens), O43613. OX1R-expressing cells, FRET antagonist read-out. inhibition, % at 6.6 µM. 1.8% of 330,000 active. AID 485270, 2010; in the data active = inhibition mostly above about 38%, no sharp cut-off; inactive = mostly below about 40%
CHO parental Ca: ATP-evoked calcium signal inhibitors, parental CHO, primary screen, counter-screen for OX1R antagonist project, cell-based, fluorescence, Fluo-8 calcium dye. parental CHO-K1, ATP-induced calcium, Fluo-8 fluorescence. inhibition, % at 5.6 µM. 0.63% of 330,000 active. AID 463079, 2010;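 active = inhibition above that plate's mean sample inhibition plus 3 SD, cut at about 26% in these data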
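Material – parental CHO cells · Reagent – ATP stimulus · Compound – single nominal dose of 5.6 µM per compound · Detection – Fluo-8 fluorescence · Read-out basis – percent inhibition of calcium signal · Controls – ATP-challenged DMSO wells low, unchallenged DMSO wells high · Repeats – no replicates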
GalR3 antagonist: GalR3 antagonists in HEK293 cells, primary screen, cell-based, fluorescence readout. inhibition, % at 3 µM. Galanin receptor type 3 (Homo sapiens), O60755. 0.44% of 360,000 active. HEK293 GalR3-CNG cAMP membrane potential fluorescence; galR3 body fused to GalR1 C-terminus;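 active = inhibition above the screen-wide average plus 3 SD, cut at about 13% in these data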;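 note: forskolin and galanin both at EC90 stimulate the cells; cAMP rise reported by CNG channel membrane potential dye signal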
Target sequence (O60755 1-299 limits assumed): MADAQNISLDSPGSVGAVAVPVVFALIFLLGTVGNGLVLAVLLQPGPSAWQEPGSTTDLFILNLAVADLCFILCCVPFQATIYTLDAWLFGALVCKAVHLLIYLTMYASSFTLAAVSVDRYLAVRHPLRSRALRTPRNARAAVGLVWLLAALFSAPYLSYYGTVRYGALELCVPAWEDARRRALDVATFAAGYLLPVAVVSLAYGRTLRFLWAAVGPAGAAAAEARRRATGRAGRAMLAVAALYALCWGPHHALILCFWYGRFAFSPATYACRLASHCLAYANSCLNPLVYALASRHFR
OX1R antag-2: OX1R (HCRTR1) antagonists, primary screen, fluorescence, CHO/OX1R cells, Fluo-8 calcium, orexin A | Orexin/Hypocretin receptor type 1 (Homo sapiens), O43613 | Fluo-8 calcium fluorescence | inhibition, % at 5 µM | 0.43% of 330,000 active | AID 434989, 2010;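 active = inhibition above its plate's threshold, mean inhibition of all tested compounds on the plate plus 3 SD, cut at about 37% in these data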
GPR7 antag: GPR7 receptor antagonists, primary screen, cell-based, fluorescence, single concentration. AID 1861, 2009. GPR7-expressing cells, fluorescence antagonist assay. Neuropeptides B/W receptor type 1 (Homo sapiens), P48145. 1.1% of 290,000 active. inhibition, % at 4.4 µM; in the data active = inhibition above about 16%, passing the limit was not always enough;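 note: cells stimulated with the agonist NPW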
GalR3 antag conf: GalR3 antagonist hit confirmation, cell-based, fluorescence, triplicate; inhibition, % at 3 µM; HEK293 GalR3 CNG cAMP biosensor, membrane potential fluorescence; galR3 fused to GalR1 carboxy tail; challenged with forskolin and galanin at EC90; shares compounds with GalR3 antagonist; 59% of 1,600 active; AID 652245, 2013;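 active = inhibition above the primary screen's cutoff, the mean inhibition of all screened compounds plus 3 SD, cut at about 13% in these data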
CNG parental: nonspecific cAMP agonists in parental HEK-CNG cells, counter-screen for GalR3 antagonist project, cell-based, fluorescence, high throughput | AID 652268, 2013 | shares compounds with GalR3 antagonist | HEK293-CNG parental cells, cAMP membrane potential fluorescence; normalised: DMSO wells 0%, forskolin wells 100% | activation, % at 3 µM | 10% of 1,600 active; in the data active = activation above about 1.3%
Of the large screens only hits and unclear results are named; the others gave an inactive call (follow-up assays come after a bar, where shown); ! = not active in a repeat. Hits are enriched below; roughly 3.1% of the tested compounds scored in any of these assays.

CCOC(=O)N1CCN(CC(O)COC2CC(C)CCC2C(C)C)CC1 (centres undefined)	none
CCCCCCNS(=O)(=O)c1ccc(NC(=O)C2CCCO2)cc1 (centres undefined)	GalR3 antagonist 15.0 | GalR3 antag conf 25.7 | CNG parental inactive
Cc1cc(C(=O)N/N=C(\CCC(=O)O)c2cccs2)c2ccccc2n1	GalR3 antagonist 17.0 | GalR3 antag conf inactive | CNG parental inactive
Cc1oc2c(C)c3oc(=O)c(CCC(=O)N4C[C@H]5C[C@@H](C4)c4cccc(=O)n4C5)c(C)c3cc2c1C	GalR3 antagonist 14.6 | GalR3 antag conf inactive | CNG parental inactive
CCN1/C(=C/c2sc(-c3ccccc3C)c[n+]2C)Sc2ccccc21	GalR3 antagonist 50.5, GPR7 antag 47.2 (no result: OX1R antag-1, CHO parental Ca, OX1R antag-2) | GalR3 antag conf 72.2 | CNG parental 2.2
CCN(C)C1CN(Cc2cn(Cc3ccc(OC)cc3)nn2)S(=O)(=O)C1 (centres undefined)	none (no result: OX1R antag-1, CHO parental Ca, OX1R antag-2, GPR7 antag)
Cc1ccc2[nH]c3c(N4CCN(Cc5ccc6c(c5)OCO6)CC4)ncnc3c2c1	none (no result: OX1R antag-1, CHO parental Ca, OX1R antag-2)
Cc1ccc([N+](=O)[O-])cc1NC(=S)NCCc1ccccc1	none
FC(F)(F)c1ccccc1Cc1c(-c2ccco2)nc2c3ccccc3ccn12	GalR3 antagonist 18.7 (no result: OX1R antag-1, CHO parental Ca, OX1R antag-2, GPR7 antag) | GalR3 antag conf 35.3 | CNG parental inactive
Cc1ccc(/C=C(\CCC(=O)O)c2nc3ccccc3s2)cc1[N+](=O)[O-]	none
COc1ccc(-c2cn(-c3ccccc3)c3[n+]2CCS3)cc1	GalR3 antagonist 15.6! | GalR3 antag conf inactive | CNG parental inactive
Cc1ccc(S(=O)(=O)N(C)[C@H]2C[C@H]3c4[nH]c5cccc(-c6ccccc6)c5c4CCN3C(=O)[C@H]2[C@H](C)O)cc1	none (no result: OX1R antag-1, CHO parental Ca, OX1R antag-2, GPR7 antag)
COc1ccc(C2=Nn3c(nnc3C3CCCCC3)SC2)cc1OC	GalR3 antagonist 48.6 | GalR3 antag conf 47.7 | CNG parental inactive
O=C(NCc1cccnc1)C(=O)NCC1OCCCN1S(=O)(=O)c1cc(F)ccc1F (centres undefined)	none (no result: OX1R antag-1, CHO parental Ca, OX1R antag-2, GPR7 antag)
CCN(Cc1ccccc1)c1ccc(N=Nc2nn(C)c(C)c2[N+](=O)[O-])cc1	none
COc1ccc(-c2nc(C#N)c(NCc3ccc(C)cc3)o2)cc1OC	GalR3 antagonist 22.6 | GalR3 antag conf 20.3 | CNG parental inactive
Cc1cccc(C)c1NC(=O)CNC(=O)c1c(C)nn(-c2ccccc2)c1Cl	none (no result: GPR7 antag)
O=C(N/N=C/c1ccccn1)c1ccc(NC(=O)c2cccc([N+](=O)[O-])c2)cc1	none
CC(C)CCn1c(N2CCc3ccccc3C2)nc2c1c(=O)[nH]c(=O)n2C	GalR3 antagonist 14.9 | GalR3 antag conf inactive | CNG parental inactive
Cc1ccc2c(c1)[nH]c1c(N3CCN(Cc4ccccc4)CC3)ncnc12	none
COc1ccc(OC)c(-c2nnc3n2N=C(c2ccc(OC)c(OC)c2)CS3)c1	GalR3 antagonist 50.0 (no result: GPR7 antag) | GalR3 antag conf 33.8 | CNG parental 1.5
Nc1nnnn1/N=C\c1ccc(Cl)c([N+](=O)[O-])c1	OX1R antag-1 65.0, GalR3 antagonist 18.0 | GalR3 antag conf 13.8 | CNG parental inactive
S=C(NCCc1ccccc1)Nc1cccc2cnccc12	CHO parental Ca 51.7, GalR3 antagonist 32.7 | GalR3 antag conf 103.3 | CNG parental inactive
COCCNC(=O)c1cc(S(=O)(=O)N2CCOCC2)ccc1SCc1cccc(OC)c1OC	none
CCOc1ccc(CN(C)C(=O)CNC(=O)c2sc3ccccc3c2Cl)cc1	none (no result: GPR7 antag)
N#Cc1nc(N2CCCC2)nc(N2CCCC2)n1	GalR3 antagonist 98.2 | GalR3 antag conf 111.6 | CNG parental inactive
COc1ccc(/C=N/NC(=O)CC(=O)NCc2cccnc2)cc1[N+](=O)[O-]	none
O=C(OCC(=O)N(Cc1ccccc1)C1CCS(=O)(=O)C1)c1cc2c(s1)CCCC2 (centres undefined)	none
CCC(C)(C)NC(=O)c1ccc(Sc2nncn2C)c([N+](=O)[O-])c1	none

Bioassay records as filed in PubChem.
